Laboratory results: ChEMBL document CHEMBL1122660 (J Med Chem, 1984)

How the values were obtained:
[1] = Partition coefficient between 1-octanol and water containing phosphate buffer at pH 7.4; type: physicochemical; details: 1-octanol/water containing phosphate buffer
[2] = tested on: P388; assay: Ratio of optimal dose (OD) and minimum effective dose (MED) required for antitumor activity in mice bearing P-388 lymphocytic leukemia; type: functional, Mus musculus
[3] = tested on: P388; assay: Minimum effective dose against P388 leukemic cells; type: functional; details: Mus musculus, read-out: MED
[4] = tested on: P388; assay: Optimum dose (mg/kg) against P388 leukemic cells; type: functional, Mus musculus
[5] = species: Mus musculus; assay: Maximum percent T/C (antitumor activity) against P388 leukemia cells for Mitomycin C. The number of 30-day survivors is given in the parenthesis.; type: functional
[6] = tested on: P388; assay: Maximum percent T/C (antitumor activity) against P388 leukemia cells; type: functional, Mus musculus
[7] = tested on: P388; assay: Maximum percent T/C (antitumor activity) against P388 leukemia cells for Mitomycin C; type: functional, Mus musculus
[8] = Distribution between 1-octanol and water containing phosphate buffer at pH 7.4; type: physicochemical; details: 1-octanol/water containing phosphate buffer
[9] = species: Mus musculus; assay: Maximum percent T/C (antitumor activity) against P388 leukemia cells for the compound. The number of 30-day survivors is given in the parenthesis.; type: functional
[10] = species: Mus musculus; assay: Percentage change in WBC at optimum dose on day 3; type: functional
[11] = tested on: Mus musculus; assay: Evaluated for antitumor activity against B-16 melanoma in mice aat a dose 2 mg/kg day, ip,on days 1, 4, and 7 against B-16 Melanoma cell; type: functional
[12] = tested on: Mus musculus; assay: Evaluated for antitumor activity against B-16 melanoma in mice at a dose 6 mg/kg day, ip, on days 1, 4, and 7 against B-16 Melanoma cell; type: functional
[13] = tested on: Mus musculus; assay: Evaluated for antitumor activity against B-16 melanoma in mice at a dose 8 mg/kg day, ip, on days 1, 4, and 7 against B-16 Melanoma cell; type: functional
[14] = tested on: Mus musculus; assay: Evaluated for antitumor activity against B-16 melanoma in mice at a dose 2 mg/kg day, ip, on days 1, 4, and 7 against B-16 Melanoma cell; type: functional
Outline: (§1)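 B-16 melanoma in mice, run at Bristol Laboratories by standard NCI protocols. Compound given ip on days 1, 4 and 7 in Me2SO + buffered saline vehicle; ten mice per dose. Read-outs per dose: %T/C, number of survivors, and weight change.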

[15] = tested on: Mus musculus; assay: Evaluated for antitumor activity against B-16 melanoma in mice at a dose 4 mg/kg day, ip, on days 1, 4, and 7 against B-16 Melanoma cell; type: functional; outline: as §1
[16] = tested on: Mus musculus; assay: Evaluated for antitumor activity against B-16 melanoma in mice aat a dose 3 mg/kg day, ip,on days 1, 4, and 7 against B-16 Melanoma cell; type: functional
[17] = tested on: Mus musculus; assay: Evaluated for antitumor activity against B-16 melanoma in mice at a dose 3 mg/kg day, ip, on days 1, 4, and 7 against B-16 Melanoma cell *-Tumors survivors on day 62; type: functional
[18] = tested on: Mus musculus; assay: Evaluated for antitumor activity against B-16 melanoma in mice at a dose 3 mg/kg day, ip, on days 1, 4, and 7 against B-16 Melanoma cell; type: functional; outline: as §1
[19] = tested on: Mus musculus; assay: Evaluated for antitumor activity against B-16 melanoma in mice at a dose 5 mg/kg day, ip, on days 1, 4, and 7 against B-16 Melanoma cell; type: functional
[20] = tested on: Mus musculus; assay: Evaluated for antitumor activity against B-16 melanoma in mice at a dose 12 mg/kg day, ip, on days 1, 4, and 7 against B-16 Melanoma cell; type: functional
[21] = tested on: Mus musculus; assay: Evaluated for antitumor activity against B-16 melanoma in mice at a dose 5 mg/kg day, ip, on days 1, 4, and 7 against B-16 Melanoma cell *-Tumors survivors on day 62; type: functional
[22] = tested on: Mus musculus; assay: Evaluated for antitumor activity against B-16 melanoma in mice at a dose 4 mg/kg day, ip, on days 1, 4, and 7 against B-16 Melanoma cell *-Tumors survivors on day 62; type: functional
[23] = tested on: Mus musculus; assay: Evaluated for antitumor activity against B-16 melanoma in mice at a dose 1 mg/kg day, ip, on days 1, 4, and 7 against B-16 Melanoma cell; type: functional; outline: as §1
[24] = tested on: Mus musculus; assay: Evaluated for antitumor activity against B-16 melanoma in mice at a dose 1 mg/kg day, ip, on days 1, 4, and 7 against B-16 Melanoma cell *-Tumors survivors on day 62; type: functional
[25] = tested on: Mus musculus; assay: Evaluated for antitumor activity against B-16 melanoma in mice at a dose 2 mg/kg day, ip, on days 1, 4, and 7 against B-16 Melanoma cell *-Tumors survivors on day 62; type: functional
[26] = tested on: Mus musculus; assay: Evaluated for antitumor activity against B-16 melanoma in mice aat a dose 1 mg/kg day, ip,on days 1, 4, and 7 against B-16 Melanoma cell; type: functional; outline: as §1
[27] = species: Mus musculus; assay: Maximum percent T/C (antitumor activity) against P388 leukemia cells for the compound; 144-325; type: functional

COC12[C@@H]3N[C@@H]3CN1C1=C(C(=O)C(Nc3ccc(Cl)cc3)=C(C)C1=O)[C@@H]2COC(N)=O (some centres undefined)
logD [1]: 2.01 | Therapeutic ratio [2]: 4 | minimal effective dose [3]: 6.4 mg/kg | OD [4]: 25.6 mg/kg | T/C [5]: 250% | T/C [6]: 144%

COC12[C@@H]3N[C@@H]3CN1C1=C(C(=O)C(Nc3nc(C)c(C)s3)=C(C)C1=O)[C@@H]2COC(N)=O (some centres undefined)
Therapeutic ratio [2]: 128 | minimal effective dose [3]: 0.2 mg/kg | OD [4]: 25.6 mg/kg | T/C [7]: 219% | T/C [6]: 188% | logD [8]: 1.29

COC12[C@@H]3N[C@@H]3CN1c1c(O)c(C)c(/N=C3/C=CC(=N)N=C3)c(O)c1[C@@H]2COC(N)=O (some centres undefined)
Therapeutic ratio [2]: 32 | minimal effective dose [3]: 0.4 mg/kg | OD [4]: 12.8 mg/kg | T/C [7]: 206% | T/C [6]: 277% | logD [8]: -0.32

COc1ccc(NC2=C(C)C(=O)C3=C(C2=O)[C@H](COC(N)=O)C2(OC)[C@@H]4N[C@@H]4CN32)cc1 (some centres undefined)
logD [1]: 1.28 | T/C [9]: 316% | Therapeutic ratio [2]: 16 | OD [4]: 12.8 mg/kg | T/C [5]: 268% | Change [10]: -76%

COC12[C@@H]3N[C@@H]3CN1C1=C(C(=O)C(N=C3C=CC(=Nc4c(C)c(O)c5c(c4O)[C@H](COC(N)=O)C4(OC)[C@@H]6N[C@@H]6CN54)C=C3)=C(C)C1=O)[C@@H]2COC(N)=O (some centres undefined)
Therapeutic ratio [2]: 8 | minimal effective dose [3]: 1.6 mg/kg | OD [4]: 25.6 mg/kg | T/C [5]: 250% | T/C [6]: 161%

COc1ccc(NC2=C(C)C(=O)C3=C(C2=O)[C@H](COC(N)=O)C2(OC)[C@@H]4N[C@@H]4CN32)cn1 (some centres undefined)
Therapeutic ratio [2]: 32 | minimal effective dose [3]: 0.2 mg/kg | OD [4]: 6.4 mg/kg | T/C [7]: 233% | T/C [6]: 211% | logD [8]: 0.59 | Change [10]: -45%

COc1ccc(NC2=C(C)C(=O)C3=C(C2=O)[C@H](COC(N)=O)C2(OC)[C@@H]4N[C@@H]4CN32)cc1OC (some centres undefined)
Average weight gain [11]: -1.3 g | T/C [9]: >333% | Average weight gain [12]: 0.6 g | T/C [12]: 263% | Therapeutic ratio [2]: 64 | minimal effective dose [3]: 0.2 mg/kg | OD [4]: 12.8 mg/kg | T/C [7]: 278% | Average weight gain [13]: 0.9 g | T/C [13]: 227% | T/C [14]: 180% | Average weight gain [15]: -0.6 g | T/C [15]: 252%

[H][C@@]12CN3c4c(O)c(C)c(/N=C5C=C/C(=N\CC(=O)O)C=C/5)c(O)c4[C@H](COC(N)=O)C3(OC)[C@]1([H])N2 (some centres undefined)
logD [1]: -0.78 | T/C [9]: 322% | Therapeutic ratio [2]: 32 | minimal effective dose [3]: 0.8 mg/kg | OD [4]: 25.6 mg/kg | T/C [5]: 294%

[H][C@@]12CN3c4c(O)c(C)c(/N=C5C=C/C(=N\C(C)=O)C=C/5)c(O)c4[C@H](COC(N)=O)C3(OC)[C@]1([H])N2 (some centres undefined)
logD [1]: 0.33 | Average weight gain [16]: 1.4 g | Cures [17]: 0 | T/C [18]: 155% | T/C [9]: >333% | Average weight gain [19]: 0.8 g | T/C [19]: 185% | Therapeutic ratio [2]: 128 | minimal effective dose [3]: 0.2 mg/kg | OD [4]: 25.6 mg/kg | Average weight gain [20]: -1.3 g | T/C [20]: 175% | Cures [21]: 0 | T/C [7]: 200% | Average weight gain [13]: 0.3 g | T/C [13]: 207% | Change [10]: -40%

COC12[C@@H]3N[C@@H]3CN1c1c(O)c(C)c(/N=C3/C=CN=N3)c(O)c1[C@@H]2COC(N)=O (some centres undefined)
T/C [9]: 333% | minimal effective dose [3]: 0.8 mg/kg | OD [4]: 25.6 mg/kg | T/C [7]: 161% | Change [10]: -15%

COC12[C@@H]3N[C@@H]3CN1c1c(O)c(C)c(N=C3C=CC(=N)C=C3)c(O)c1[C@@H]2COC(N)=O (some centres undefined)
logD [1]: 0.07 | T/C [9]: >337% | Therapeutic ratio [2]: >64 | minimal effective dose [3]: < 0.2 mg/kg | OD [4]: 12.8 mg/kg | T/C [5]: 250% | Change [10]: -64%

COC12[C@@H]3N[C@@H]3CN1C1=C(C(=O)C(Nc3nccs3)=C(C)C1=O)[C@@H]2COC(N)=O (some centres undefined)
Therapeutic ratio [2]: 32 | minimal effective dose [3]: 0.4 mg/kg | OD [4]: 6.4 mg/kg | T/C [7]: 281% | T/C [6]: 194% | logD [8]: 0.62 | Change [10]: -22%

COC12[C@@H]3N[C@@H]3CN1C1=C(C(=O)C(Nc3cccnc3)=C(C)C1=O)[C@@H]2COC(N)=O (some centres undefined)
Therapeutic ratio [2]: 16 | minimal effective dose [3]: 0.2 mg/kg | OD [4]: 3.2 mg/kg | T/C [7]: 198% | T/C [6]: 211% | logD [8]: 0.52 | Change [10]: -33%

CO[C@@]12[C@H](COC(N)=O)C3=C(C(=O)C(C)=C(N)C3=O)N1C[C@@H]1N[C@@H]12 [MITOMYCIN]
Cures [22]: 0 | T/C [23]: 155% | Cures [17]: 0 | Cures [24]: 0 | Average weight gain [18]: -0.1 g | T/C [18]: 165% | Cures [25]: 0 | Average weight gain [26]: 0.2 g | minimal effective dose [3]: 0.2 mg/kg | OD [4]: 3.2 mg/kg | Change [10]: -42% | Average weight gain [14]: 0.5 g | T/C [14]: 152% | Average weight gain [15]: -0.1 | T/C [15]: 200% | T/C [27]: 144%
